This is a sample that favours compounds with a hit; in the whole collection about 1% have one here.
GSIS activator = GLuc luminescence reporter in INS-1E cells, primary screen for activators of glucose-dependent secretion of insulin. INS-1E GLuc reporter insulin secretion, 2-3 h. 370,000 tested, 0.61% active. activation, % at 16.6 µM. AID 743287;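 active means lowest replicate activation of at least 40%, so every replicate reaches that level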;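 further: 0% = median of neutral control wells and 100% = median of IBMX positive control wells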
CaV13 ICDI inh = Primary screen for inhibitors of IQ motif and Ca2+-dependent inactivation inhibitor domain binding in CACNA1D, Förster resonance energy transfer in living cells, …. 340,000 tested, 0.098% active. HEK cells, CFP/YFP FRET ICDI-IQ, plate reader, 10 min; percent FRET-ratio fall versus neutral wells. inhibition, % at 12.3 µM;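 active means mean replicate inhibition of at least 30% and at least 1% of replicates passing that level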;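 further: 0% = median of the neutral control wells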
XiGFP reactiv = activators of X-chromosome reactivation in mouse fibroblasts; AID 743238; XiGFP mouse fibroblasts, % GFP-positive cells imaging, 3 d; cells co-treated with 5-aza-dC sensitizer; scaled so ellipticine positive control = 100%; 360,000 tested, 0.055% active; activation, % at 7.58 µM;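 active means mean normalized replicate activation at least 10% and every replicate at or above 10%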;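 further: 0% = median of on-plate neutral control wells and 100% = ellipticine 6 µM median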
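material = 68-5-11 XiGFP fibroblast line | medium = DMEM plus 5-aza-dC sensitizer | schedule = 3 days compound exposure | benchmarks = positive control ellipticine, 6 µM final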
FXN GAA850 act = frataxin GAA850 promoter activation. HEK293 lucGAA850 FXN promoter luciferase reporter, 24 h; percent of 10 µM SAHA response. activation, % at 6 µM. 360,000 tested, 0.56% active;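 active means activation above the average of all compounds screened plus 3 SD, cutoff fixed separately per campaign, cut at about 7.5% in these data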;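 further: 0% = DMSO wells and 100% = 10 µM SAHA wells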
GAA30 counter = activates GAA30 frataxin promoter, counter-screen for GAA850 activators | shares compounds with FXN GAA850 act | HEK293 lucGAA30 FXN promoter luciferase, 24 h; DMSO = 0%, 5 µM ipriflavone = 100% | activation, % at 6 µM | 1,900 tested, 66% active;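 active means mean activation above the mean of solvent-only control wells plus 3 SD, cut at about 22% in these data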;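 further: counterscreen of GAA850 promoter hits where activity marks nonselective or luminescence artifacts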
GAA850 confirm = GAA850 FXN promoter activation confirmation; shares compounds with FXN GAA850 act; HEK293 lucGAA850 FXN promoter luciferase reporter, 24 h; 100% = activation by SAHA; activation, % at 6 µM; 1,900 tested, 86% active; AID 588351;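 active means mean activation above a set limit taken from the primary screen, cut at about 8% in these data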;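 further: 0% = DMSO wells and 100% = 10 µM SAHA wells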
* = called active by the depositor; / = no result given.

SMILES	GSIS activator	CaV13 ICDI inh	XiGFP reactiv	FXN GAA850 act	GAA30 counter	GAA850 confirm
CC(C)c1ccccc1NC(=O)Nc1nc(C(N)Cc2ccc(C(F)(F)F)cc2)cs1 (configuration not stated)	20	-9	0	-2	/	/
COC(=O)C[C@@H]1CC[C@@H]2[C@H](COC[C@@H](O)CN2S(=O)(=O)c2ccccc2C)O1	35	/	0	/	/	/
COc1nc(N)nc(NC(=O)c2cccs2)c1N=O	-16	-6	0	16*	4	31*
COc1cccc2sc3cc(NCc4ccc(C)o4)ccc3c(=O)c12	29	-9	0	7.7*	88*	34*
CCOc1ccc2nc(SCC(=O)c3cccs3)sc2c1	/	-3	/	8.6*	102*	29*
O=C(N/N=C/C(Br)=C\c1ccccc1)c1ccc2nc[nH]c2c1	-28	-5	0	8.5*	38*	19*
O=C(Cc1ccccc1)Nc1ccc(NC(=O)c2ccco2)cc1	7	-7	0	7.9*	48*	22*
CN(C)c1nc(N)nc(CSc2nc3cc(Cl)ccc3o2)n1	/	-7	/	8.3*	48*	27*
Cc1ccc(/C=C2/NC(=O)N(c3ccccc3)C2=O)o1	/	-9	/	5	/	/
O=S(=O)(CCN1CCN(C(c2ccccc2)c2ccccc2)CC1)C(F)(F)F	/	/	/	7.8*	37*	16*
O=C(NCC1CC1)[C@@H]1[C@@H](CO)[C@@H]2Cn3c(ccc(-c4ccccc4F)c3=O)[C@H]1N2Cc1ccncc1	-2	/	1	/	/	/
Clc1ccccc1OCCn1cnc2ccccc21	/	-9	/	9.2*	41*	24*
COc1cc2c(cc1OC)-c1nnnn1C(C)(C)C2	48	-4	/	1	/	/
O=S(=O)(NCCc1ccccc1)c1ccc(S(=O)(=O)N2CCCCC2)cc1	-4	-8	/	0	/	/
CC(C)CNC(=O)c1ccccc1NC(=O)c1ccccc1N(C)S(=O)(=O)c1ccccc1	-37	-2	0	13*	12	2
C[C@@H]1CN([C@H](C)CO)C(=O)CCCn2cc(nn2)CO[C@@H]1CN(C)S(=O)(=O)c1ccc(Cl)cc1	0	/	0	/	/	/
O=C(N/N=C/C(Br)=C/c1ccccc1)NC1CCCCC1	-30	-5	0	9.8*	51*	22*
COc1ccc(C(C)=O)cc1CC1(C)C(=O)Nc2ccc(-c3ccccc3OC)cc21 (configuration not stated)	-12	-5	0	15*	10	9.2*
COc1ccc(-c2cc(C(F)(F)F)nc(S(=O)(=O)CCCC(=O)Nc3cccnc3Cl)n2)cc1OC	-7	-5	0	8.7*	54*	52*
C[C@H](CO)N1C[C@H](C)[C@@H](CN(C)Cc2ccncc2)Oc2ccc(NS(=O)(=O)c3ccccc3)cc2CC1=O	9	/	0	/	/	/
CO[C@H]1CN(C)C(=O)c2ccc(NC(=O)C3CCOCC3)cc2OC[C@H](C)N(CC2CC2)C[C@H]1C	12	/	0	/	/	/
Cc1ccc(C)c(C(=O)NCCN(C)C)c1	/	-5	/	2	/	/
NC(CCc1ccccc1)c1csc(NC(=O)NCCc2ccccc2)n1 (configuration not stated)	8	-11	0	2	/	/
Cn1c(=O)oc2cc(S(=O)(=O)N3CCC(C(=O)NCc4ccc(F)cc4)CC3)ccc21	4	-6	0	11*	14	6
COc1ccc(S(=O)(=O)N(C)C[C@@H]2Oc3ccc(NS(=O)(=O)c4ccc(Cl)cc4)cc3C(=O)N([C@@H](C)CO)C[C@H]2C)cc1	-5	/	0	/	/	/
SMILES	GSIS activator	CaV13 ICDI inh	XiGFP reactiv	FXN GAA850 act	GAA30 counter	GAA850 confirm
COCC(=O)Nc1ccc(OCc2ccccc2)cc1	1	-3	0	4	/	/
O=C(/C=C/c1cccnc1)c1ccc(F)c(F)c1	-25	-7	0	4	/	/
O=C(Nc1nnc(SCc2ccc(F)cc2)s1)C1CC(=O)N(Cc2ccccc2)C1 (configuration not stated)	-21	-3	0	11*	25*	12*
CC(C)OP(=O)(c1ccc(N(C)C)cc1)C(O)c1ccc(C(C)C)cc1 (configuration not stated)	-14	-16	0	11*	29*	13*
O=C(N/N=C/C(Br)=C/c1ccccc1)C(O)c1ccccc1 (configuration not stated)	11	-5	3	6	/	/
c1ccc(C2=NN(c3ccccc3)CC2)cc1	11	-4	0	7.7*	108*	30*
COc1ccc(C#Cc2ccc3c(c2)O[C@@H](CN(C)C(=O)Nc2cccc(OC)c2)[C@@H](C)CN([C@@H](C)CO)S3(=O)=O)cc1	9	/	0	/	/	/
COc1ccc(NC(=O)C2C(=O)NC3(C)CC2c2ccccc2O3)cc1 (configuration not stated)	/	/	/	13*	21	7
COc1ccc(C2=C(N)c3ccccc3C2=O)cc1	/	-12	/	7.7*	102*	33*
Nn1nnc2ccccc21	/	-5	0	20*	46*	16*
c1ccc(CCn2nnc3ccccc32)cc1	22	-2	0	6	/	/
CN(C)c1ccc(C(=O)/C=C/c2cccnc2)cc1	1	-19	0	8.8*	119*	37*
CCCCC(=O)/C=C/n1c(=S)oc2ccccc21	-9	-18	2	8.5*	-20	23*
Oc1sc(C=Nc2ccccc2)c2ccccc12	-20	/	/	8.2*	125*	42*
CC(C)(C)C(=O)Cn1ncc(Cl)c(Cl)c1=O	-16	-4	0	9.0*	6	6
CCOC(=O)c1ccc(NC(=O)Nc2ccc(OC)c(OC)c2)cc1	-23	-5	/	0	/	/
Oc1c(C=Nc2ccccc2)sc2ccccc12	0	-3	0	10*	112*	38*
CC(=O)NC[C@H]1[C@@H](c2ccc(-c3ccccc3)cc2)[C@H](CO)N1C(=O)C1CCC1	8	/	0	/	/	/
C[C@H](CO)N1C[C@H](C)[C@@H](CN(C)C(=O)C2CC2)Oc2cc(-c3ccccc3F)ccc2S1(=O)=O	-8	/	1	/	/	/
CCOC(=O)c1c(CN2CCCCC2)n(C)c2cc(Br)c(OC)cc12	/	-1	/	0	/	/
